Assay outcomes (PubChem BioAssay)
TRPC4 block: inhibitors of mouse TRPC4 channel; Q9QUQ5; HEK293 TRPC4beta/mu-opioid, DAMGO-evoked Fluo4 calcium flux; stronger effect = lower value; 300,000 tested, 0.39% active; B-score at 10 µM;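 active means B-score over 3 SD under the library average, no early fluorescence shift, positive overall ratio signal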
Target sequence (Q9QUQ5 whole entry, looked up): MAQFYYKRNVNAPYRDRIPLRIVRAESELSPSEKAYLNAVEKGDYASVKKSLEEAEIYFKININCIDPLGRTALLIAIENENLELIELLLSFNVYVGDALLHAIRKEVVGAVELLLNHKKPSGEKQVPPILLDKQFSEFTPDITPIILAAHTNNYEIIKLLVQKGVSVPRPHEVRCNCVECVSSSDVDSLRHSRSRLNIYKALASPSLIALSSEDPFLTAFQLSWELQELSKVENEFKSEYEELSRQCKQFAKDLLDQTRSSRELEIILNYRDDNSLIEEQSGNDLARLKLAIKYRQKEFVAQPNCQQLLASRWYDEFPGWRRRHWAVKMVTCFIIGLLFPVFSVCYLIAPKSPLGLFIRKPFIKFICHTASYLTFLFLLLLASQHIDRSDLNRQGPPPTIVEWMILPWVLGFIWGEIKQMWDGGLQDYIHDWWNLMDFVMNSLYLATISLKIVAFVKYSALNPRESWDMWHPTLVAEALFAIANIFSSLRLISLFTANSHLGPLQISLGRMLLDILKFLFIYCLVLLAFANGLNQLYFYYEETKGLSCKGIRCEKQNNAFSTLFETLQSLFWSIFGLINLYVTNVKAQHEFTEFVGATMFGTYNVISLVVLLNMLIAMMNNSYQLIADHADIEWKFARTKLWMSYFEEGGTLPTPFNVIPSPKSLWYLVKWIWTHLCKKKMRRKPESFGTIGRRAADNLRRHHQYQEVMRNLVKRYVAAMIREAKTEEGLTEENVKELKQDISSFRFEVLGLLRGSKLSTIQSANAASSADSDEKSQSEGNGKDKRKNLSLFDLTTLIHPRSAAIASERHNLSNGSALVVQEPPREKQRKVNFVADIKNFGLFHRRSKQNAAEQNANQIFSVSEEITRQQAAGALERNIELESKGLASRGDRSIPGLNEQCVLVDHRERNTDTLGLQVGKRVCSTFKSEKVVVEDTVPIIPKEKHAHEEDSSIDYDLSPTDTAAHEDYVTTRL
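Signal: kinetic Fluo4 fluorescence imaging of calcium influx. Material: stable TRPC4beta/mu-opioid receptor HEK293 cells. Probe or stimulus: DAMGO in two steps, submaximal then maximal.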
TRPC4 act: TRPC4 (mouse) channel activation. Q9QUQ5. HEK293 TRPC4beta/mu-opioid, Fluo4 calcium fluorescence; stronger effect = higher value. B-score at 10 µM. 310,000 tested, 0.49% active. AID 2237;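 active means B-score above 5 SD of library B-scores, and initial fluorescence ratio not above library mean plus 5 SD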;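 further: positive B-score marks a calcium rise read as TRPC4 activation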
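System: HEK293 cells stably co-expressing mouse TRPC4beta and mu-opioid receptor; Schedule: Fluo4 dye loading 45 min at room temperature, 110 s recording; Detection: Fluo4 fluorescence, kinetic; Evaluation: B-scored integrated calcium fluorescence ratio; Controls: buffer (low) and maximal DAMGO (high).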
TRPC6 inh: mouse TRPC6 channel inhibition. Q61143. HEK293-TRPC6, membrane potential dye, ACh-evoked depolarization; stronger effect = lower value. B-score at 10 µM. 310,000 tested, 1.1% active;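 active means B-score under library mean minus 3 SD, initial fluorescence not abnormally high, positive integrated signal ratio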;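 further: B-score derived from integrated fluorescence ratio over the kinetic read; more negative B-score means stronger inhibition of depolarization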
TRPC6 activator: mouse TRPC6 channel activation | HEK293-TRPC6 membrane potential dye fluorescence; stronger effect = higher value | Q61143 | AID 2550 | 310,000 tested, 0.13% active | B-score at 10 µM;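 active means B-score of the integrated fluorescence ratio above library mean plus 3 SD, and starting fluorescence ratio within library mean plus 5 SD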;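 further: higher score means more depolarization so channel activation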
TRPC4 potent: allosterically enhances the mouse TRPC4 cation channel; Q9QUQ5; HEK293 TRPC4beta/mu-opioid, DAMGO EC20, Fluo-4 Ca2+ flux; stronger effect = higher value; B-score at 10 µM; 310,000 tested, 0.42% active;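 active means B-score of calcium response area above 5 SD of library B-scores, with initial fluorescence ratio within 5 SD of library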;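 further: B-score of integrated fluorescence ratio over time as area under calcium response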
DSG3 Ab inh: blocks pemphigus antibody binding to human desmoglein-3. DSG3-coupled beads, scFv-anti-DSG3-GFP binding, flow cytometry; stronger effect = lower value. P32926. binding (percent of control), % at 10 µM. 310,000 tested, 0.48% active;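 active means binding more than 3 SD below its plate's average and above zero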;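 further: hits lower antibody fragment binding to DSG3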
TRPC4 spec 2: mouse TRPC4 off-target activity of TRPC6 inhibitors, second screen. inhibition, % at 10 µM. 920 tested, 42% active. HEK293 TRPC4/MOR, membrane potential dye fluorescence; channel activated by saturating DAMGO dose. shares compounds with TRPC6 inh;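 active means compounds whose fluorescence signal differed from control wells by over 3 SD, either direction, in both duplicate plates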
TRPC4 spec: mouse TRPC4 off-target activity of TRPC6 inhibitors; shares compounds with TRPC6 inh; HEK293 TRPC4/mu-opioid, membrane potential fluorescence; activity change, negative = inhibition, % at 10 µM; 920 tested, 61% active;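 active means rise or fall in signal beyond 3 SD of buffer-only wells in both replicate plates, either sign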;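 further: integrated kinetic ratio of fluorescence range over baseline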
HEK293 MPD ctr 2-1: parental HEK293 nonspecific activity of TRPC6 inhibitors, second screen; shares compounds with TRPC6 inh; 920 tested, 31% active; AID 2779; parental HEK293 membrane potential dye fluorescence; maximal acetylcholine challenge after compound addition; signal change vs control, % at 10 µM;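 active means membrane potential signal moving either way by over 3 SD of the maximum-effect control, in both duplicate plates, meaning non-specific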
HEK293 MPD ctr-1: checks TRPC6 inhibitor effects in parental HEK293 cells; AID 2780; parental HEK293 membrane potential dye fluorescence; 920 tested, 60% active; membrane potential signal change, % at 10 µM; shares compounds with TRPC6 inh;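 active means membrane potential signal shifting up or down by more than 3 SD of buffer-only wells, on both duplicate plates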
HEK293 MPD ctr-2: checks TRPC6 modulator effects in parental HEK293 cells | shares compounds with TRPC6 inh | membrane potential dye fluorescence | membrane potential signal change, % at 10 µM | 2,400 tested, 51% active | AID 488924;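 active means membrane potential signal moves up or down beyond 5 SD from buffer-only wells, on both duplicate plates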
HEK293 MPD ctr 2-2: parental HEK293 nonspecific activity of TRPC6 modulators, second screen; 2,400 tested, 14% active; membrane potential dye fluorescence; after compound, maximal acetylcholine stimulation; shares compounds with TRPC6 inh; inhibition, % at 10 µM;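 active means membrane potential signal drops by more than 5 SD from the mean control signal, in both duplicate plates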;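 further: plate controls were acetylcholine ECmax control wells for no effect and buffer only wells for full effect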
TRPC4/MOR mod: selectivity of TRPC6 modulators against mouse TRPC4. shares compounds with TRPC6 inh. HEK293 TRPC4/mu-opioid, membrane potential fluorescence. percent change from control (negative = decrease, positive = increase), % at 10 µM. 2,400 tested, 69% active. AID 488927;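 active means membrane potential signal moved up or down beyond 5 SD of buffer control wells, in both duplicate plates, actives on both sides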;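 further: plate controls were assay buffer wells for no effect and DAMGO maximal-effect wells for full effect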
TRPC4/MOR inh 2: second selectivity test of TRPC6 modulators against mouse TRPC4; shares compounds with TRPC6 inh; HEK293 TRPC4/mu-opioid, membrane potential dye fluorescence; stimulated with maximal-effect DAMGO; inhibition, % at 10 µM; AID 488928; 2,400 tested, 55% active;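 active means drop in membrane potential signal beyond 5 SD of the control wells in both duplicate plates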;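 further: TRPC4 counter screen for TRPC6 hits run under conditions tuned for TRPC6 not TRPC4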
TRPC6 inh conf: confirmation of mouse TRPC6 inhibitors; shares compounds with TRPC6 inh; inhibition, % at 10 µM; 3,300 tested, 43% active; HEK293-TRPC6, membrane potential dye, ACh-evoked depolarization;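 active means fluorescence ratio falls more than 5 SD below the full-stimulation control mean, in both duplicate runs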;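 further: integrated fluorescence ratio of peak minus minimum over baseline after agonist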
* = called active by the depositor; i = inactive; x = no result shown. Shown are actives, neighbours in structure and some others; about 2.5% of the full set was active somewhere.

SMILES	TRPC4 block	TRPC4 act	TRPC6 inh	TRPC6 activator	TRPC4 potent	DSG3 Ab inh	TRPC6 inh conf	others
COc1ccc(C2C(C(N)=O)=C(C)Nc3nc(CCCO)nn32)cc1 (configuration not stated)	i	i	i	i	i	103	x
COc1ccc(CCNC2CCc3ccccc3C2)cc1 (configuration not stated)	i	i	i	i	i	106	x
Cc1noc(C)c1CSc1ccccc1C(=O)N1CCN(c2ccccc2)CC1	i	i	-6.9*	i	i	86	i	TRPC4 spec 2=i;TRPC4 spec=16%*;HEK293 MPD ctr 2-1=i;HEK293 MPD ctr-1=8.9%*
Cc1cc(C)n(-c2nc3ccccc3nc2N2CCN(S(=O)(=O)c3ccc4ccccc4c3)CC2)n1	i	i	i	i	i	89*	x
COc1ccccc1NC(=O)CSc1nnnn1-c1ccc(C(=O)O)cc1	i	i	i	i	i	x	x
Cc1ccc(-n2ncc(C(=O)Nc3cc(Cl)ccc3Cl)c2C2CCNCC2)cc1	i	i	i	i	i	110	x
CC(=O)c1ccc(OCCCC(=O)N2CCN(S(=O)(=O)c3ccc(C(C)C)cc3)CC2)cc1	i	i	-9.2*	i	i	85	i	TRPC4 spec 2=i;TRPC4 spec=-0.4%*;HEK293 MPD ctr 2-1=i;HEK293 MPD ctr-1=1.7%*
CCCCN1C(=O)C(C(=O)OCc2ccccc2)CC2=C1CCCC2=O (configuration not stated)	x	x	x	x	x	96	x
Cn1ncc([N+](=O)[O-])c1C(=O)N/N=C/c1cccc([N+](=O)[O-])c1	i	i	i	i	i	84	x
O=Cc1sc(N2CCOCC2)nc1-c1ccccc1	i	i	i	i	i	x	x
CCC(C)N(CCNC(=O)CC1Oc2ccc(C)cc2NC1=O)C1CCCCC1 (configuration not stated)	i	i	-8.4*	i	i	110	53%*	TRPC4 spec 2=i;TRPC4 spec=17%*;HEK293 MPD ctr 2-1=i;HEK293 MPD ctr-1=13%*
CCOC(=O)c1ccccc1NC(=O)C1CC(=O)N(C2CCCC2)C1 (configuration not stated)	x	x	x	x	x	101	x
